Series [1] has as its target T1, Phosphatidylinositol 4,5-bisphosphate 3-kinase catalytic subunit beta isoform (Homo sapiens, UniProt P42338). In words: Inhibition of PI3Kbeta (unknown origin) expressed in baculovirus-infected fall armyworm sf21 cells co-expressing p85 by kinase-glo luminescence assay. The essentials:
(§1)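 Recombinant p110 isoforms made by baculovirus in Sf21 cells. Kinase activity read by Kinase-Glo luminescence at 10 µM ATP. IC50 taken as the mean of at least two duplicate experiments.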
(In general: Kinase-Glo measures the ATP left after a reaction by luminescence.)
Target sequence in this assay (P42338 whole entry, canonical isoform): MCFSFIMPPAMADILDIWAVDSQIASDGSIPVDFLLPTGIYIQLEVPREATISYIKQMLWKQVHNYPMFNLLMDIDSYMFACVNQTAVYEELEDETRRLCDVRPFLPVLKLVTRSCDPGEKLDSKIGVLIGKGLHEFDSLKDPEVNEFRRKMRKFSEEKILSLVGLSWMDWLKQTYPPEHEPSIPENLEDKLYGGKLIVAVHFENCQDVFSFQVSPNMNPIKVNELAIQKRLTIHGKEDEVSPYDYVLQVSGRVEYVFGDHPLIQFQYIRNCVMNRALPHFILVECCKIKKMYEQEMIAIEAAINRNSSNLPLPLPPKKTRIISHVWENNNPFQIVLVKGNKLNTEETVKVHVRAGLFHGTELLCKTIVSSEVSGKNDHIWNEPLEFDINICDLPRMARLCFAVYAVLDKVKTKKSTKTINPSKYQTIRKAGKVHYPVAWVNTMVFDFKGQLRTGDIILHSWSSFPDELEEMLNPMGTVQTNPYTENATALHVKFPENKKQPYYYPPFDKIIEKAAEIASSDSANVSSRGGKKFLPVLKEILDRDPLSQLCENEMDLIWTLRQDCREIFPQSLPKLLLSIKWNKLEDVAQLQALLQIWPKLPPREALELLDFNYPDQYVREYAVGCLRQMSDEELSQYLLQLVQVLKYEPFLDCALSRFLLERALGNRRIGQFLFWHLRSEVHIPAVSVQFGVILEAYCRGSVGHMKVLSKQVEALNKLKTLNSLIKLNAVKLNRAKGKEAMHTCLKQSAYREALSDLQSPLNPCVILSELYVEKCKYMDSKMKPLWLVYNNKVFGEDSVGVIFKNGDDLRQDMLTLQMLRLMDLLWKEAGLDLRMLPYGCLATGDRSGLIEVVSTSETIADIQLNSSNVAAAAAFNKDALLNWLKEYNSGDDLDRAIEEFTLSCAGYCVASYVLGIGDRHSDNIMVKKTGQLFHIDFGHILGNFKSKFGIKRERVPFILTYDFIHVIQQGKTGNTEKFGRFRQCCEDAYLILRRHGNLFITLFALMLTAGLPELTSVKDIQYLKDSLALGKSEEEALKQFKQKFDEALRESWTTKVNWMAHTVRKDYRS

Series [2] deals with T2, Phosphatidylinositol 4,5-bisphosphate 3-kinase catalytic subunit delta isoform (Homo sapiens, UniProt O00329).
T2 sequence (O00329 whole entry): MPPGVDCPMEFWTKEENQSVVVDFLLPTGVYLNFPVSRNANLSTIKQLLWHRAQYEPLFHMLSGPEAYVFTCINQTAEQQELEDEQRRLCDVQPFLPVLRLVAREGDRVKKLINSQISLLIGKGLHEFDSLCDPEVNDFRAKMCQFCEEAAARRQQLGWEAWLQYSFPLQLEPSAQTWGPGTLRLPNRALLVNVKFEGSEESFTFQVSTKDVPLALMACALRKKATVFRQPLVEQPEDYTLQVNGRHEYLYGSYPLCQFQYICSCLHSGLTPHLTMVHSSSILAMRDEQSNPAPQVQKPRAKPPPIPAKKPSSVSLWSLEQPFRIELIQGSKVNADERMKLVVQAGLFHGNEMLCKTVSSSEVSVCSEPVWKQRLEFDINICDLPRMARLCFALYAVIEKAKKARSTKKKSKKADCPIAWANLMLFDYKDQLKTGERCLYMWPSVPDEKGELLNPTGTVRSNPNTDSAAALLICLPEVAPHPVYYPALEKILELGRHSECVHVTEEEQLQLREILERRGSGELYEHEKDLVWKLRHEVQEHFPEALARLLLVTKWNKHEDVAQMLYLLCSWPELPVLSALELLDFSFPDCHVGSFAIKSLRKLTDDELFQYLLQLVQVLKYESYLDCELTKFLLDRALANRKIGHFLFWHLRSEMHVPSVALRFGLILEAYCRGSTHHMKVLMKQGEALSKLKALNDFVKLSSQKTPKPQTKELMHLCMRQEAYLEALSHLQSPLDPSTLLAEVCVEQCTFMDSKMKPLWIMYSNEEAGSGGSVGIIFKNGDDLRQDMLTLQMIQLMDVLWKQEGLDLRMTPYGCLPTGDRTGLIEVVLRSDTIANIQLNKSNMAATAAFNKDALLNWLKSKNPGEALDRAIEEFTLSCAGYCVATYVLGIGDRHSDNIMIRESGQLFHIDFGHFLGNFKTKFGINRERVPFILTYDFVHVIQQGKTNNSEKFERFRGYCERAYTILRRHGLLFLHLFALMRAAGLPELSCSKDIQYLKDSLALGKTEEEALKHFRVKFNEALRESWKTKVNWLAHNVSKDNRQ
In words: Inhibition of PI3Kdelta (unknown origin) expressed in baculovirus-infected fall armyworm sf21 cells co-expressing p85 by kinase-glo luminescence assay. The essentials:
as §1

Series [3] concerns the target T1, Phosphatidylinositol 4,5-bisphosphate 3-kinase catalytic subunit beta isoform. In words: Inhibition of PI3Kbeta in human washed platelets assessed as suppression of ADP-induced platelet aggregation preincubated for 5 mins followed by ADP stimulation after 10 mins by light transmission aggregometric analysis. The procedure, abridged: (§2)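 Washed human platelets in a conventional aggregometer. Aggregation induced by ADP; IC50 taken from the dose-response curve.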
Target sequence in this assay (P42338 whole entry, looked up, canonical isoform): as the sequence (P42338 whole entry, canonical isoform) above

Series [4] is described as follows: Inhibition of PI3Kbeta in human washed platelets assessed as suppression of TRAP-induced platelet aggregation at 10 to 1000 nM preincubated for 5 mins followed by TRAP stimulation after 10 mins by light transmission aggregometric analysis.
Series [5] has as its target T1, Phosphatidylinositol 4,5-bisphosphate 3-kinase catalytic subunit beta isoform. In words: Inhibition of PI3Kbeta in human washed platelets assessed as suppression of ADP-induced platelet aggregation at 1 to 1000 nM preincubated for 5 mins followed by ADP stimulation after 10 mins by light transmission aggregometric analysis. The procedure, abridged: as §2
Target sequence in this assay (P42338 whole entry, looked up, canonical isoform): as the sequence (P42338 whole entry, canonical isoform) above
The test system of series [6] is Platelet. Briefly: […] activity in human washed platelets assessed as […] ADP-induced platelet aggregation at 10 to 1000 nM preincubated for 5 mins followed by ADP stimulation after 10 mins by light transmission aggregometric analysis. Format: functional, cell-based.
For series [7], the target named is T1, Phosphatidylinositol 4,5-bisphosphate 3-kinase catalytic subunit beta isoform. In words: Inhibition of PI3Kbeta in human washed platelets assessed as suppression of ADP-induced platelet aggregation at 0.5 uM preincubated for 5 mins followed by 25 uM ADP stimulation after 10 mins by light transmission aggregometric analysis. The procedure, abridged: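 Washed human platelets in an aggregometer. Inhibitor at 0.5 µM. Aggregation induced by 5, 10 or 25 µM ADP; percent inhibition read.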
Target sequence in this assay (P42338 whole entry, looked up, canonical isoform): as the sequence (P42338 whole entry, canonical isoform) above

Series [8] deals with Platelet. In words: Antiplatelet activity against human washed platelets assessed as reduction in shear-induced stationary platelet adhesionto vWF matrix at 2 uM preincubated for 5 mins followed by blood perfusion after 4 mins. Format: functional, cell-based. The procedure, abridged: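 Human whole blood, anticoagulated, perfused over a vWf matrix at 1800 s^-1 for 4 min; stationary platelet adhesion scored. Vehicle DMSO 0.25% taken as 100%. Drug tested up to 5 µM. t test against 0.1 µM drug.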

Series [9] is described as follows: Drug level in iv dosed rat serum after 5 mins by LC-MS analysis. Format: ADME, organism-based. The conditions noted are these: read-out: Drug uptake.
Series [10] can be described thus: Drug level in iv dosed rat serum after 60 mins by LC-MS analysis. The following applies: read-out: Drug uptake. It is filed as ADME, organism-based.

We go through 22 molecules from ChEMBL document CHEMBL3865805, “Discovery and antiplatelet activity of a selective PI3Kβ inhibitor (MIPS-9922)” (Eur J Med Chem, 2016).

Active and inactive are the calls of the source. The calls are words filed in the database; no cut-off is given here.

A word on the IC50: it is the point on the concentration scale where inhibition reaches its midpoint. The low end stands for inhibition by little substance, the high end for a need for much substance. In [1], `FC(F)c1nc2ccccc2n1-c1nc(NC2CCNCC2)nc(N2CCOCC2)n1` gave an IC50 of 2.11 µM.

Regarding `O=C([C@H]1CCCN1)N1CCN(c2nc(N3CCOCC3)nc(-n3c(C(F)F)nc4ccccc43)n2)CC1`, the IC50 in [1] came out at 0.036 µM; in [2], 0.012 µM. The inhibition result in series [3] is “Dose-dependent effect”. In addition, in series [4], the inhibition entry was “Active”.

In [1], `O=C(C1CCCN1)N1CCC(c2nc(N3CCOCC3)nc(-n3c(C(F)F)nc4ccccc43)n2)CC1` (single isomer, unassigned) had an IC50 of 2 µM. That is a single-digit micromolar value.

`NC1CCN(c2nc(N3CCOCC3)nc(-n3c(C(F)F)nc4ccccc43)n2)CC1`: the IC50 in series [1] worked out at 0.955 µM.

The molecule `NCC(=O)NC1CCCN(c2nc(N3CCOCC3)nc(-n3c(C(F)F)nc4ccccc43)n2)C1` (stereo not drawn) gave an IC50 in series [1] of 1.21 µM.

As for `NCC(=O)NCC1CCN(c2nc(N3CCOCC3)nc(-n3c(C(F)F)nc4ccccc43)n2)CC1`, the IC50 in [1] is 0.428 µM.

In the case of `NCCC1CCN(c2nc(N3CCOCC3)nc(-n3c(C(F)F)nc4ccccc43)n2)CC1`, the results for the IC50 in series [1] and in series [2] were 0.19 µM and 1 µM, respectively. The inhibition result in [5] and in series [4] was “Active” throughout.

Regarding `NC1CCCN(c2nc(N3CCOCC3)nc(-n3c(C(F)F)nc4ccccc43)n2)C1` (stereo not drawn), in [1], the IC50 is 0.554 µM.

`O=C(C1CCNCC1)N1CCN(c2nc(N3CCOCC3)nc(-n3c(C(F)F)nc4ccccc43)n2)CC1`: the IC50 in series [1] was determined as 3.21 µM; in [2], 0.33 µM.

As to `NCC(=O)N1CCC(c2nc(N3CCOCC3)nc(-n3c(C(F)F)nc4ccccc43)n2)CC1`, the IC50 came out at 0.36 µM in series [1] and 0.12 µM in series [2].

In the case of `NCCCC[C@H](N)C(=O)N1CCN(c2nc(N3CCOCC3)nc(-n3c(C(F)F)nc4ccccc43)n2)CC1`, in series [6], the outcome was Active.

With `C[C@H](N)C(=O)N1CCN(c2nc(N3CCOCC3)nc(-n3c(C(F)F)nc4ccccc43)n2)CC1`, the inhibition result in series [5] is “Active”.

As to `Cc1cc(C(C)Nc2ccccc2)c2nc(N3CCOCC3)cc(=O)n2c1` (stereo not drawn), the inhibition entry in series [7] and in series [8] was “Active” each time. The concentration at 5 min in series [9] was found to be 2 µM. Moreover, the concentration at 1 h in series [10] worked out at 0.2 µM.

On to `C[C@H](N)C(=O)N1CCC(c2nc(N3CCOCC3)nc(-n3c(C(F)F)nc4ccccc43)n2)CC1`, for which the 50% inhibitory concentration (IC50) in [1] was 0.54 µM; in series [2] it was 1.09 µM.

Regarding `CC(C)C[C@H](N)CC(=O)N1CCN(c2nc(N3CCOCC3)nc(-n3c(C(F)F)nc4ccccc43)n2)CC1`, the IC50 is above 10 µM in series [1] and 9.1 µM in series [2].

`NCC(=O)N1CCC(Nc2nc(N3CCOCC3)nc(-n3c(C(F)F)nc4ccccc43)n2)CC1` yielded an IC50 in series [1] of 1.06 µM. In other words, the single-digit micromolar range.

In series [1], `NCC(=O)NC1CCN(c2nc(N3CCOCC3)nc(-n3c(C(F)F)nc4ccccc43)n2)CC1` gave an IC50 of 1.33 µM.

Turning to `NCC1CCN(c2nc(N3CCOCC3)nc(-n3c(C(F)F)nc4ccccc43)n2)CC1`, in [1], the IC50 turned out to be 0.811 µM.

With `C[C@@H](N)C(=O)N1CCC(c2nc(N3CCOCC3)nc(-n3c(C(F)F)nc4ccccc43)n2)CC1`, the IC50 stood at 3.2 µM in series [1] and 0.74 µM in [2].

On to `O=C([C@@H]1CCCN1)N1CCN(c2nc(N3CCOCC3)nc(-n3c(C(F)F)nc4ccccc43)n2)CC1`, for which the inhibition entry in series [3] was “Dose-dependent effect”. Also, the inhibition entry in series [4] was “Active”.

In turn, `CC(=O)NC1CCN(c2nc(N3CCOCC3)nc(-n3c(C(F)F)nc4ccccc43)n2)CC1` returned an IC50 in [1] of 0.521 µM.

`N[C@@H](CC(=O)N1CCN(c2nc(N3CCOCC3)nc(-n3c(C(F)F)nc4ccccc43)n2)CC1)c1ccccc1`: the values for the IC50 in [1] and in [2] were 1.8 µM and 17 µM, respectively.
